Reference: publication PMC3205972 (Journal of medicinal chemistry, 2009)
Read-outs that look alike come from different tables or passages of the source.

Columns and labels:
healthy mice = experiment: Chronic maximal tolerated dose in healthy mice; format: in vivo, mouse; details: i.v. 5, 10, 20, 40 and 80 mg/kg once a day during 5 consecutive days; 28 days
U373 GBM cells [1] = experiment: Quantitative videomicroscopy: cell growth; format: cell-based, human; details: 5 μM, 72 h
[2] = test system: Normal Cell Lines (Wi38, WS1, NHDF); experiment: MTT colorimetric assay, mean over three normal cell lines; format: cell-based; details: read-out: IC50 In Vitro Growth Inhibitory Values, Normal Cell Lines, Mean ± SEM
A549 NSCLC cells [3] = experiment: Quantitative videomicroscopy: cell growth; format: cell-based, human; details: 5 μM, 72 h
U373 GBM cells [4] = experiment: Flow cytometry, annexin V / propidium iodide staining; format: cell-based, human; details: 72 hrs
CYP3A4 = details: cited from earlier work
U373 GBM cells [5] = experiment: Actin cytoskeleton organization by computer-assisted fluorescence microscopy; format: cell-based, human; details: 5 μM for 6 hrs
A549 NSCLC cells [6] = experiment: Soft-agar colony formation, anchorage-independent culture; format: cell-based, human; details: between 0.5 (p < 0.05) and 5 (p < 0.01) μM, 38 days
[7] = test system: cancer versus normal cell lines; experiment: In vitro therapeutic ratio, cancer versus normal cell lines; format: cell-based
In short: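 MTT colorimetric growth assay on human cancer and normal cell lines. Cells were plated for 24 h at 10,000 to 40,000 cells/mL, depending on cell type, then cultured 72 h with or without test compound. Formazan from mitochondrial MTT reduction was read at 570 nm (reference 630 nm), in sextuplicate. The ratio compares MTT growth-inhibitory IC50 between normal and cancer cells.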

SKMEL-28 melanoma cells = experiment: MTT colorimetric assay, in vitro growth inhibition; format: cell-based, human
[8] = test system: OE21 esophageal cancer cells; experiment: MTT colorimetric assay, in vitro growth inhibition; format: cell-based, human
B16F10 melanoma cells = experiment: MTT colorimetric assay, in vitro growth inhibition; format: cell-based, mouse
[9] = test system: A549 non-small-cell-lung cancer (NSCLC) cells; experiment: MTT colorimetric assay, in vitro growth inhibition; format: cell-based, human
[10] = test system: Cancer Cell Lines (A549, OE21, Hs683, U373, SKMEL, B16F10); experiment: MTT colorimetric assay, mean over six cancer cell lines; format: cell-based; details: read-out: IC50 In Vitro Growth Inhibitory Values, Cancer Cell Lines, Mean ± SEM
[11] = test system: Hs683 anaplastic oligodendroglioma cells; experiment: MTT colorimetric assay, in vitro growth inhibition; format: cell-based, human
[12] = test system: U373 glioblastoma (GBM) cells; experiment: MTT colorimetric assay, in vitro growth inhibition; format: cell-based, human; details: 72 h
[13] = test system: MCF-7 breast cancer cells; experiment: Flow cytometry, annexin V / propidium iodide staining; format: cell-based, human; details: 1 μM for 72 hrs, positive control
[14] = test system: glioma cells, which display resistance to proapoptotic stimuli; details: 1 μM; cited from earlier work
[15] = read-out: In Vitro IC50 Growth Inhibitory Values, SKMEL, MTT, 72 h, concentrations of up to 10 μM
[16] = read-out: In Vitro IC50 Growth Inhibitory Values, OE21, MTT, 72 h, concentrations of up to 10 μM
[17] = read-out: In Vitro IC50 Growth Inhibitory Values, B16F10, MTT, 72 h, concentrations of up to 10 μM
[18] = read-out: In Vitro IC50 Growth Inhibitory Values, A549, MTT, 72 h, concentrations of up to 10 μM
[19] = read-out: In Vitro IC50 Growth Inhibitory Values, Hs683, MTT, 72 h, concentrations of up to 10 μM
[20] = read-out: In Vitro IC50 Growth Inhibitory Values, U373, MTT, concentrations of up to 10 μM

O[C@H]1[C@H]2c3cc4c(cc3CN3CCC(=C[C@@H]1O)[C@H]23)OCO4 [compound 1, (1S,2S,12bS,12cS)-1,2-Diol,2,4,5,7,12b,12c-hexahydro-1H-[1,3]dioxolo[4,5-j]pyrrolo[3,2,1-de]phenanthridine]
toxicity (body weight, death) (healthy mice): no gross toxicity | in vitro growth inhibitory activity based on global growth rate (GGR) (U373 GBM cells [1]): marked in vitro growth inhibitory activity | IC50 [2]: > 100 µM | in vitro growth inhibitory activity based on global growth rate (GGR) (A549 NSCLC cells [3]): marked in vitro growth inhibitory activity | pro-apoptotic effects (AV+ cells) (U373 GBM cells [4]; 5 μM or 50 μM): did not induce pro-apoptotic effects | non-apoptotic cell death (AV-/PI+ cells) (U373 GBM cells [4]; 50 μM): induced non-apoptotic cell death | CYP3A4 inhibitory activity (CYP3A4): no CYP3A4 inhibitory activity | levels of polymerized actin (U373 GBM cells [5]): markedly increased the levels of polymerized actin | colony formation on soft agar (A549 NSCLC cells [6]): significantly impairs colony formation | Therapeutic ratio ([7]; MTT IC50): > 15 | Therapeutic ratio ([7]; MTT IC50, listed as Lycorine): at least 15 | Therapeutic ratio ([7]; MTT IC50, listed as lycorine): 15

CC(=O)O[C@H]1[C@H]2c3cc4c(cc3CN3CCC(=C[C@@H]1OC(C)=O)[C@H]23)OCO4 [compound 3, (1S,2S,12bS,12cS)-1,2-Diol-2,4,5,7,12b,12c-hexahydro-1H-[1,3]dioxolo[4,5-j]pyrrolo[3,2,1-de]phenanthridine-1,2-diacetate]
IC50 (SKMEL-28 melanoma cells; [15]): > 10 µM

CC(=O)O[C@H]1C=C2CCN3Cc4cc5c(cc4[C@H]([C@@H]1O)[C@@H]23)OCO5 [compound 5, (1S,2S,12bS,12cS)-1,2-Diol-2,4,5,7,12b,12c-hexahydro-1H-[1,3]dioxolo[4,5-j]pyrrolo[3,2,1-de]phenanthridine-2-acetate]
IC50 [2]: > 96.2 µM | IC50 ([8]; Homo sapiens, OE21, 72 h, read-out: IC50 In Vitro Growth Inhibitory Values): 77.4 ± 3.1 µM | IC50 (B16F10 melanoma cells; Mus musculus, B16-F10, 72 h, read-out: IC50 In Vitro Growth Inhibitory Values): 37.1 ± 2.8 µM | IC50 ([9]; Homo sapiens, A549, 72 h, read-out: IC50 In Vitro Growth Inhibitory Values): 47.6 ± 2.3 µM | IC50 [10]: 59.3 ± 8.2 µM | IC50 ([11]; Homo sapiens, Hs 683, 72 h, read-out: IC50 In Vitro Growth Inhibitory Values): 43 ± 2 µM | Therapeutic ratio ([7]; MTT IC50): > 2 | IC50 ([12]; Homo sapiens, U373 MG, read-out: IC50 In Vitro Growth Inhibitory Values): 63.1 ± 4.1 µM

O[C@H]1[C@H]2c3cc4c(cc3CN3CCC(=C[C@@H]1Cl)[C@H]23)OCO4 [compound 6, (1S,2S,12bS,12cS)-1-ol-2-Chloro-2,4,5,7,12b,12c-hexahydro-1H-[1,3]Dioxolo[4,5-j]pyrrolo[3,2,1-de]phenanthridine]
IC50 [2]: > 72.7 µM | Therapeutic ratio ([7]; MTT IC50): > 11

CC(=O)O[C@H]1[C@H]2c3cc4c(cc3CN3CC[C@H](C[C@@H]1OC(C)=O)[C@H]23)OCO4 [compound 9, (1S,2S,3aR,12bS,12cR)-1,2-Diol-2,3,3a,4,5,7,12b,12c-octahydro-1H-[1,3]dioxolo[4,5-j]pyrrolo[3,2,1-de]phenanthridine diacetate]
IC50 [8, 16]: > 10 µM | IC50 (B16F10 melanoma cells; [17]): > 10 µM | IC50 [9, 18]: > 10 µM | IC50 [11, 19]: > 10 µM | IC50 (SKMEL-28 melanoma cells; [15]): > 10 µM | IC50 [12, 20]: > 10 µM

CC(=O)O[C@H]1[C@H]2c3cc4c(cc3CN3CC[C@@H](C[C@@H]1OC(C)=O)[C@H]23)OCO4 [compound 11, (1α,2β,12β)-1,2-Diol-9,10-[methylenebis(oxy)]-galanthan-diacetate]
IC50 [8, 16]: > 10 µM | IC50 (B16F10 melanoma cells; [17]): > 10 µM | IC50 [9, 18]: > 10 µM | IC50 [11, 19]: > 10 µM | IC50 (SKMEL-28 melanoma cells; [15]): > 10 µM | IC50 [12, 20]: > 10 µM

C1=C2CCN3Cc4cc5c(cc4[C@H]([C@@H]4O[C@H]14)[C@@H]23)OCO5 [compound 14, (1α,2α)-3,12-didehydro-1,2-epoxy-9,10-[methylenebis(oxy)]-galanthan]
IC50 ([2]; mean of three normal cell lines): 24.9 ± 8.2 µM | IC50 ([10]; mean of six cancer cell lines): 5.3 ± 1.2 µM | Therapeutic ratio ([7]; MTT IC50): 5

COc1cc2c(cc1O)[C@@H]1[C@H](O)[C@@H](O)C=C3CCN(C2)[C@H]31 [compound 18, (1S,2S,11bS,11cS)-1,2,10-triol-2,4,5,7,11b,11c-hexahydro-9-methoxy-1H-pyrrolo[3,2,1-de]phenanthridine]
IC50 [2]: 63.3 ± 7.3 µM | IC50 [10]: 9 ± 1.3 µM | Therapeutic ratio ([7]; MTT IC50): 7

c1cc2c3c(c1)-c1cc4c(cc1CN3CC2)OCO4 [compound 20, 4,5-dihydro-7H-[1,3]Dioxolo[4,5-j]pyrrolo[3,2,1-de]phenanthridine]
IC50 [10]: 11.6 ± 3.4 µM | Therapeutic ratio ([7]; MTT IC50): 2 | IC50 (SKMEL-28 melanoma cells; Homo sapiens, SK-MEL-28, 72 h, read-out: IC50 In Vitro Growth Inhibitory Values): 20.9 ± 1.2 µM

COC1=C[C@@H]2CCN3Cc4cc5c(cc4[C@@H]([C@H]23)[C@@H]1O)OCO5 [compound 22, (1S,3aS,12bS,12cS)-1-ol-2-methoxy-3a,4,5,7,12b,12c-hexahydro-1H-[1,3]Dioxolo[4,5-j]pyrrolo[3,2,1-de]phenanthridine]
IC50 [2]: > 99.2 µM | Therapeutic ratio ([7]; MTT IC50): > 13

O=C1N[C@@H]2C(=C[C@H](O)[C@@H](O)[C@H]2O)c2cc3c(c(O)c21)OCO3 [narciclasine]
pro-apoptotic effects (AV/PI staining) [13]: induced significant pro-apoptotic effects | CYP3A4 inhibitory activity (CYP3A4): does | apoptosis induction [14]: unable to induce apoptosis
